One block for each molecule: values may come before it. Activity calls are given as the source filed them. No cut-off for these calls is given here.
Columns and labels:
Rattus norvegicus = test: Drug metabolism in […] in presence of NADPH; format: ADME
Liver [1] = test: Drug metabolism in Sprague-Dawley rat liver homogenates in presence of ATP, CoA, L-carnitine, NAD+; format: ADME, tissue-based; details: tissue homogenate
[2] = molecular target: T1, fMet-Leu-Phe receptor (Homo sapiens) (UniProt P21462); test: Antagonist activity at FPR1 receptor (unknown origin) expressed in indo-1 loaded neutrophils assessed as inhibition of fMLP-induced calcium mobilization at 10 uM by spectrofluorometric analysis; format: functional
T1 sequence (whole entry): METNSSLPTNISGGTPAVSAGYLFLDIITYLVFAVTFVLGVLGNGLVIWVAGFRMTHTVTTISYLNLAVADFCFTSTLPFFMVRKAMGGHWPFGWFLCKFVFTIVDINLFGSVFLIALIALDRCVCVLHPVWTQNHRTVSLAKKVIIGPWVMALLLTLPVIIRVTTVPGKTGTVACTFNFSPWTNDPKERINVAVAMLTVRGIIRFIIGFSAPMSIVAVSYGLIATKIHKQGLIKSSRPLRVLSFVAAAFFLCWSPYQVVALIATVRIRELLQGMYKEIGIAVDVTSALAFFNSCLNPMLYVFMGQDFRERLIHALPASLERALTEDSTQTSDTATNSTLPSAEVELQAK
Outline: (§1)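 Human blood neutrophils (dextran sedimentation, Ficoll, hypotonic lysis) loaded with indo-1 AM. Ca++ 1.8 mM and Mg++ 1 mM added to the cuvette. Read at 37 °C with stirring, ex 331/em 410 nm. Vehicle or antagonist (10 μM) added, 5-oxo-ETE (10 nM) 2 min later, second agonist (LTB4, PAF, fMLP or IL-8) after a further 2 min, digitonin (0.1%) 1 min later for maximal fluorescence. Two independent experiments.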

[3] = molecular target: Leukotriene B4 receptor 1 (Homo sapiens) (UniProt Q15722); test: Antagonist activity at LTB4 receptor (unknown origin) expressed in indo-1 loaded neutrophils assessed as inhibition of LTB4-induced calcium mobilization at 10 uM by spectrofluorometric analysis; format: functional; outline: as §1
Sequence of Leukotriene B4 receptor 1 (Homo sapiens) (Q15722 whole entry): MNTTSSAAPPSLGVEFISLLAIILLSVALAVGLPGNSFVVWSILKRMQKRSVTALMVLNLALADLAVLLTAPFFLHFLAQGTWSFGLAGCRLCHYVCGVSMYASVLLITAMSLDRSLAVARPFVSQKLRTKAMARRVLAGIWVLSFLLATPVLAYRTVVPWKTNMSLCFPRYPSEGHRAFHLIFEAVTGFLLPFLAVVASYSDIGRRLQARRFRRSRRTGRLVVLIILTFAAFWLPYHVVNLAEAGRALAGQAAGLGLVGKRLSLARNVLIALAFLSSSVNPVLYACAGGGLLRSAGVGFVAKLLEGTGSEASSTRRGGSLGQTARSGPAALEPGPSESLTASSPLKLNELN

Oxoeicosanoid receptor 1 [4] = molecular target: T2, Oxoeicosanoid receptor 1 (Homo sapiens, UniProt Q8TDS5); test: Antagonist activity at OXE receptor (unknown origin) expressed in anti-CD49d-labeled eosinophils assessed as inhibition of 5-oxo-ETE-induced F-actin polymerization preincubated for 5 mins followed by 5-oxo-ETE induction measured after 20 secs by flow cytometric analysis
T2 sequence (Q8TDS5 whole entry): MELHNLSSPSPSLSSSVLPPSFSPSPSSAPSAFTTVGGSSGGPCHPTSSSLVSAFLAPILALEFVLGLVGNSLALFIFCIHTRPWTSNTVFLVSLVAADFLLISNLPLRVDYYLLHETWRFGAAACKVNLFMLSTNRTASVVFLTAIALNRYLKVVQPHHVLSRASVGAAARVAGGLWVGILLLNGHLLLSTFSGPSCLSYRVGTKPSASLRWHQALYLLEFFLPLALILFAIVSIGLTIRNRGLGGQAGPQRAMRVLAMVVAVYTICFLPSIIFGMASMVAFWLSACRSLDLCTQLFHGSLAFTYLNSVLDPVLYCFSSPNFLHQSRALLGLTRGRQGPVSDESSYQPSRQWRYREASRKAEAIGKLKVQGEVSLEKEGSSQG
Outline: (§2)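 Unfractionated human leukocytes (dextran sedimentation, hypotonic lysis) stained 30 min on ice with APC-anti-CD49d, 5.5×10^6 cells/ml in PBS with Ca++/Mg++. Preincubated 5 min at 37 °C with vehicle or inhibitor, then 5-oxo-ETE (final 10 nM) for 20 s. Eosinophils gated as high side scatter/high CD49d, neutrophils as high side scatter/low CD49d.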

Oxoeicosanoid receptor 1 [5] = molecular target: T2, Oxoeicosanoid receptor 1; test: Potency index, ratio of compound activity to Gue1654 activity for antagonism of OXE receptor (unknown origin) expressed in anti-CD49d-labeled neutrophils assessed as inhibition of 5-oxo-ETE-induced F-actin polymerization
Liver [6] = test: Drug metabolism in Sprague-Dawley rat liver homogenates assessed as metabolite retention time at 20 uM by reversed-phase HPLC analysis; format: ADME, tissue-based; details: tissue homogenate
Outline: (§3)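 Male Sprague-Dawley rat liver homogenized in 0.25 M sucrose and spun at 600 × g for 10 min. Supernatant (0.8 ml) combined with phosphate buffer pH 7.4 (final 50 mM) and NADPH (final 1 mM). Compound (20 μM) incubated 60 min at 37 °C, stopped with ice-cold MeOH. Products analysed by reversed-phase HPLC with UV detection.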

[7] = molecular target: Platelet-activating factor receptor (Homo sapiens) (UniProt P25105); test: Antagonist activity at PAF receptor (unknown origin) expressed in indo-1 loaded neutrophils assessed as inhibition of PAF-induced calcium mobilization at 10 uM by spectrofluorometric analysis; format: functional; outline: as §1
Sequence of Platelet-activating factor receptor (Homo sapiens) (P25105 whole entry): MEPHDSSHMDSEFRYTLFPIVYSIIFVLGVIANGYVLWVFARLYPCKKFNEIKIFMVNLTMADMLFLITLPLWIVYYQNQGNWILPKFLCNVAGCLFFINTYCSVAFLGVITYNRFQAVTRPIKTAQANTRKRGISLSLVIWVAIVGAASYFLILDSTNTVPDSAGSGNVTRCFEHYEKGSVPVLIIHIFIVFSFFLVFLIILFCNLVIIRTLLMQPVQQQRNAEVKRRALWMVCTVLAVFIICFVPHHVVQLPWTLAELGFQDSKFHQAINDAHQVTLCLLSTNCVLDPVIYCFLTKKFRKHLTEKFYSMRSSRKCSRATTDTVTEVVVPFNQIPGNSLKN

Oxoeicosanoid receptor 1 [8] = molecular target: T2, Oxoeicosanoid receptor 1; test: Antagonist activity at OXE receptor (unknown origin) expressed in anti-CD49d-labeled neutrophils assessed as inhibition of 5-oxo-ETE-induced F-actin polymerization preincubated for 5 mins followed by 5-oxo-ETE induction measured after 20 secs by flow cytometric analysis
Outline: as §2, with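 “s. Fixed in formaldehyde (final 8.5%), permeabilized with lysophosphatidylcholine, NBD-phalloidin (final 0.3 μM) overnight at 4 °C, flow cytometry.” for “s.”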

Oxoeicosanoid receptor 1 [9] = molecular target: T2, Oxoeicosanoid receptor 1; test: Potency index, ratio of compound activity to Gue1654 activity for antagonism of OXE receptor (unknown origin) expressed in anti-CD49d-labeled eosinophils assessed as inhibition of 5-oxo-ETE-induced F-actin polymerization
[10] = Drug metabolism in Sprague-Dawley rat liver homogenates at 20 uM after 60 mins by reversed-phase HPLC analysis in presence of NADPH; format: ADME, tissue-based; details: read-out: Drug metabolism; outline: as §3
Homo sapiens = organism: Homo sapiens; test: Antagonist activity at interleukin-8 receptor (unknown origin) expressed in indo-1 loaded neutrophils assessed as inhibition of IL-8-induced calcium mobilization by spectrofluorometric analysis; outline: as §1
Oxoeicosanoid receptor 1 [11] = molecular target: T2, Oxoeicosanoid receptor 1; test: Antagonist activity at OXE receptor (unknown origin) expressed in indo-1 loaded neutrophils assessed as inhibition of 5-oxo-ETE-induced calcium mobilization incubated for 2 mins prior to 5-oxo-ETE induction by spectrofluorometric analysis; format: functional
Oxoeicosanoid receptor 1 [12] = molecular target: T2, Oxoeicosanoid receptor 1; test: Antagonist activity at OXE receptor in human neutrophils assessed as inhibition of 5-oxo-ETE-induced calcium mobilization by spectrofluorometric analysis; format: functional
Outline: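 Indo-1 AM-loaded human neutrophils (dextran, Ficoll, hypotonic lysis) in PBS with Ca++ 1.8 mM and Mg++ 1 mM, stirred at 37 °C, ex 331/em 410 nm. Vehicle (DMSO) or antagonist at varied concentrations, then 5-oxo-ETE (final 10 nM) 2 min later, then digitonin (0.1%) 1 min later for maximal signal. IC50s are means ± SE of per-experiment IC50 values.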

Liver [13] = test: Drug metabolism in Sprague-Dawley rat liver homogenates assessed as retention time of unmetabolized compound at 20 uM by reversed-phase HPLC analysis; format: ADME, tissue-based; details: tissue homogenate; outline: as §3

Compound: CCCCCCc1c(C(=O)CC(C)CC(=O)O)c2cc(Cl)ccc2n1C (racemic)
Drug metabolism (Rattus norvegicus): Active
Drug metabolism (Liver [1]): Not Active
inhibition [2]: inactive
inhibition [3]: inactive
IC50 (Oxoeicosanoid receptor 1 [4]): 33 nM
Ratio (Oxoeicosanoid receptor 1 [5]): 10
Retention_time (Liver [6]): 14.1 min
inhibition [7]: inactive
inhibition (Oxoeicosanoid receptor 1 [8]): Active
Ratio (Oxoeicosanoid receptor 1 [9]): 10
metabolised at 1 h, 20 µM [10]: 2%
inhibition (Homo sapiens): inactive

Compound: CCCCCCc1c(C(=O)CC(C)CC(=O)O)c2ccccc2n1C (centres undefined)
IC50 (Oxoeicosanoid receptor 1 [11]): 314 nM

Compound: CCCCCCc1ccc2ccn(C(=O)CCCC(=O)O)c2c1
inhibition (Oxoeicosanoid receptor 1 [11]): Active

Compound: CCCCCCc1c(C)c2ccccc2n1C(=O)CC(C)CC(=O)O (centres undefined)
IC50 (Oxoeicosanoid receptor 1 [11]): 136 nM

Compound: CCCCCCc1[nH]c2ccccc2c1C(=O)CCCC(=O)O
IC50 (Oxoeicosanoid receptor 1 [11]): 9750 nM
inhibition (Oxoeicosanoid receptor 1 [11]): 50%

Compound: CCCCCCc1cc2ccc(OC)cc2n1C(=O)CC(C)CC(=O)O (centres undefined)
IC50 (Oxoeicosanoid receptor 1 [11]): 323 nM

Compound: CCCCC/C=C\C[C@H](O)/C=C/C=C\C=C\C(=O)CCCC(=O)O
IC50 (Oxoeicosanoid receptor 1 [12]): 500 nM

Compound: CCCCCCc1cc2cc(Cl)ccc2n1C(=O)CC(C)CC(=O)O (centres undefined)
IC50 (Oxoeicosanoid receptor 1 [11]): 141 nM

Compound: CCCCCCc1cc2cc(Br)ccc2n1C(=O)CC(C)CC(=O)O (centres undefined)
IC50 (Oxoeicosanoid receptor 1 [11]): 638 nM

Compound: CCCCCCc1c(C(=O)CCCC(=O)O)c2ccccc2n1C
IC50 (Oxoeicosanoid receptor 1 [11]): 6060 nM

Compound: CCCCCCn1cc(C(=O)CCCC(=O)O)c2ccccc21
inhibition (Oxoeicosanoid receptor 1 [11]): Active

Compound: CCCCCCc1ccc2c(ccn2C(=O)CCCC(=O)O)c1
inhibition (Oxoeicosanoid receptor 1 [11]): Active

Compound: CCCCCCCCC/C=C\c1cc2ccccc2n1C(=O)CCCC(=O)O
IC50 (Oxoeicosanoid receptor 1 [11]): 550 nM

Compound: CCCC/C=C/c1cc2ccccc2n1C(=O)CCCC(=O)O
IC50 (Oxoeicosanoid receptor 1 [11]): 4030 nM

Compound: O=C(O)CCCC(=O)n1ccc2ccccc21
IC50 (Oxoeicosanoid receptor 1 [11]): > 30000 nM

Compound: CCCCC/C=C\C[C@H](O)/C=C/C=C/C=C/C(=O)CCCC(=O)O
IC50 (Oxoeicosanoid receptor 1 [12]): 2500 nM

Compound: CCCCCCc1c(C(=O)CC(C)CC(=O)O)c2cc(Br)ccc2n1C (centres undefined)
IC50 (Oxoeicosanoid receptor 1 [11]): 26 nM

Compound: CCCCCCc1c(C(=O)CC(C)CC(=O)O)c2ccc(Cl)cc2n1C (centres undefined)
IC50 (Oxoeicosanoid receptor 1 [11]): 81 nM

Compound: CCCCCCc1c(C(=O)CCCC(=O)O)c2cc(Cl)ccc2n1C
IC50 (Oxoeicosanoid receptor 1 [11]): 566 nM

Compound: CCCCCCc1cccc2ccn(C(=O)CCCC(=O)O)c12
inhibition (Oxoeicosanoid receptor 1 [11]): Active

Compound: CCCCCCc1cn(C(=O)CCCC(=O)O)c2ccccc12
inhibition (Oxoeicosanoid receptor 1 [11]): Active

Compound: CCCCCCc1nc2ccccc2cc1C(=O)CCCC(=O)O
IC50 (Oxoeicosanoid receptor 1 [11]): > 30000 nM

Continued, values first:

IC50 (Oxoeicosanoid receptor 1 [11]): 13700 nM
Compound: CCCCc1cc2ccccc2n1C(=O)CCCC(=O)O

IC50 (Oxoeicosanoid receptor 1 [11]): 2150 nM
Compound: CCCCCc1cc2ccccc2n1C(=O)CCCC(=O)O

IC50 (Oxoeicosanoid receptor 1 [11]): 11000 nM
Compound: CCCCCCc1cc2ccccc2n1C(=O)CC(C)(C)CC(=O)O

IC50 (Oxoeicosanoid receptor 1 [11]): 750 nM
Compound: CCCCCCCc1cc2ccccc2n1C(=O)CCCC(=O)O

IC50 (Oxoeicosanoid receptor 1 [11]): 1130 nM
Compound: CCCCCCc1cc2ccccc2n1C(=O)CCCC(=O)O

IC50 (Oxoeicosanoid receptor 1 [11]): 700 nM
Compound: CCCCCCCCCCCc1cc2ccccc2n1C(=O)CCCC(=O)O

IC50 (Oxoeicosanoid receptor 1 [11]): 570 nM
Compound: CCCCCCCCc1cc2ccccc2n1C(=O)CCCC(=O)O

IC50 (Oxoeicosanoid receptor 1 [11]): 1630 nM
Compound: CCCCCCc1cc2ccccc2n1C(=O)CC1(CC(=O)O)CC1

Drug metabolism (Rattus norvegicus): Active
Drug metabolism (Liver [1]): Not Active
inhibition [2]: inactive
inhibition [3]: inactive
Retention_time (Liver [6]): 18.2 min
inhibition [7]: inactive
Retention_time (Liver [13]): 30.2 min
inhibition (Oxoeicosanoid receptor 1 [8]): Active
metabolised at 1 h, 20 µM [10]: 12%
inhibition (Homo sapiens): inactive
Compound: CCCCCCc1cc2ccc(Cl)cc2n1C(=O)CC(C)CC(=O)O (racemic)

IC50 (Oxoeicosanoid receptor 1 [11]): 30 nM
Compound: CCCCCCc1cc2ccc(Br)cc2n1C(=O)CC(C)CC(=O)O (centres undefined)

IC50 (Oxoeicosanoid receptor 1 [11]): > 30000 nM
Compound: CCCCCCc1cc2ccccc2n1C(=O)CCC(=O)O
